MT1-MMP txn act = MT1-MMP promoter reporter activation – cell-based, luciferase luminescence, primary screen; HT1080 MT1-MMP promoter luciferase reporter, overnight; hits give high values; activation factor at 10 µM; hit rate 0.16% among 86,000;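 active means activation factor of at least 2 for MT1-MMP transcription at 10 µM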
MMP13 inh = human MMP13 inhibitors, primary screen, biochemical, FRET peptide cleavage; Collagenase 3 (Homo sapiens), P45452; MMP-13 fTHP FRET cleavage, Mca fluorescence; inhibition, % at 4 µM; hit rate 0.07% among 65,000; AID 570, 2006;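 active means inhibition above the mean of compound-free control plate wells plus 3 SD, cut at about 14% in these data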;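 further: 0% = DMSO wells and 100% = wells with reference MMP-13 inhibitor after basal subtraction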
RORA act = activators of orphan receptor RORA, primary screen, cell-based, luminescence; Nuclear receptor ROR-alpha (Homo sapiens), P35398; CHO-K1 Gal4-RORA LBD luciferase reporter; percent increase over mock-subtracted basal signal; activation, % at 10 µM; hit rate 1.5% among 65,000; AID 560, 2006;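 active means activation above the mean of all tested compounds plus 3 SD, cut at about 49% in these data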;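 further: 0% = DMSO-treated RORA cells and 100% = added signal equal to DMSO minus mock-transfected cells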
Target sequence (P35398 whole entry, looked up, the tested form may be a part): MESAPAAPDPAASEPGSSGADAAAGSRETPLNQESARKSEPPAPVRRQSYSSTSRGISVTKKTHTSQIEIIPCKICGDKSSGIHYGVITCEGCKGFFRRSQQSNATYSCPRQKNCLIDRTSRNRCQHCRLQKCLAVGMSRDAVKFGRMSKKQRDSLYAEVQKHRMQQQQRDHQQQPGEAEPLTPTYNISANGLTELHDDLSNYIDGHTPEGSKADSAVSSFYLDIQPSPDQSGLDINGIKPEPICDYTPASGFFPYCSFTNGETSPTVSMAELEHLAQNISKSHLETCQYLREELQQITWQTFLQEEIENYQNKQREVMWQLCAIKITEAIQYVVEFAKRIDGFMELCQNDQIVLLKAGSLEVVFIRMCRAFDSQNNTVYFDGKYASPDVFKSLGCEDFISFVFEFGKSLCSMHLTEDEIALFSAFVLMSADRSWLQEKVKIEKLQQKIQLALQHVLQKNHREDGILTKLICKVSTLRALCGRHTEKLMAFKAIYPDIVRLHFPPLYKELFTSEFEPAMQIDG
WNV NS2B-NS3 inh = inhibitors of WNV NS2B-NS3 protease, primary screen, biochemical, fluorogenic substrate; z-score (test concentration not listed); Genome polyprotein (West Nile virus), P06935; hit rate 0.18% among 65,000; fluorogenic substrate Ex360/Em465; hits give low values; in the data active means z-score below about -3
SF1 activator = activators of human SF-1, primary screen, cell-based, CHO-K1, Gal4-SF-1 LBD, luciferase luminescence; activation, % at 10 µM; Steroidogenic factor 1 (Homo sapiens), Q13285; CHO-K1 Gal4-SF-1 LBD luciferase reporter; % increase over DMSO SF-1-specific signal; hit rate 1.9% among 65,000;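 active means activation above the mean activation of all tested compounds plus 3 SD, cut at about 50% in these data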
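Material: Transient Gal4-SF-1 LBD reporter, CHO-K1 | Input: 4,000 cells/well | Dosing: One dose, 10 µM compound, 1% DMSO | Incubation: 20 h compound treatment, 37 °C | Detection: SteadyLite luciferase luminescence | Evaluation: Percent activation relative to DMSO median and mock-transfected background | Benchmarks: DMSO-treated SF-1-transfected cells as negative, DMSO-treated mock-transfected cells lacking SF-1 as background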
The depositor's hits bear a star; · = no result given. Only some compounds are listed: those with a hit (about 2.3% of all), similar ones and a draw of the others.

SMILES | MT1-MMP txn act | MMP13 inh | RORA act | WNV NS2B-NS3 inh | SF1 activator
Cc1ccc2oc(-c3ccc(NC(=O)CC(C)C)cc3)nc2c1 | 1.3 | -151 | 55* | -0.35 | 44
c1ccc2c(c1)CCCN2Cc1nnnn1CC1CCCO1 (stereo unspecified) | 1.1 | 1 | 12 | 0.96 | -14
O=C(OC1CCCCC1)c1ccc(NC(=O)c2ccco2)cc1 | 1.5 | 2 | 49* | -1.1 | 60*
O=C(CC(SCc1ccco1)c1ccc(O)cc1)c1cccs1 (stereo unspecified) | 1.7 | -3 | 87* | -1.3 | 31
COc1ccc(-c2nnc(SCC(=O)c3cccs3)o2)cc1 | 1.7 | 1 | 50* | 0.05 | 42
CC[Si](CC)(CC)c1c2c(nc3ccc(OC)cc13)-c1cccc(=O)n1C2 | 1 | · | · | · | ·
CC1CCCN(c2ccc(C(=O)NCC3CCCO3)cn2)C1 (stereo unspecified) | 1.5 | -2 | 28 | 1.4 | 58*
COCC(C)n1c(C)cc(C(=O)COC(=O)c2c(NC(C)=O)sc(C)c2C)c1C (stereo unspecified) | 1.1 | -1 | 1 | -0.0018 | -10
Cc1ncoc1C(=O)Nc1cccc(Cl)c1 | 1.6 | -3 | 33 | -0.42 | 46
CCCCC(CC)CNC(=O)C1C2C=CC(C2)C1C(=O)O (stereo unspecified) | 2.1* | · | · | · | ·
CC(=O)Nc1ccc2nc(-c3ccncc3)[nH]c2c1 | 0.9 | · | · | · | ·
CN(Cc1cc(=O)[nH]c2ccccc12)C(=O)c1ccccc1 | 2.2* | 2 | 15 | -0.9 | -8
Nc1nc(-c2ccccc2)cc(N2CCCCC2)n1 | 0.6 | 3 | 47 | -0.0081 | 75*
O=C(Nc1ccc2c(c1)OCO2)c1ccc[n+]([O-])c1 | 1.2 | · | · | · | ·
Cc1ccc(Cc2nc(-c3ccccn3)no2)cc1 | 1.1 | · | · | · | ·
O=C(N=C1SCC(=O)N1c1ccccc1Cl)c1ccco1 | 1.5 | -1 | 62* | -0.21 | 55*
Cc1cc(C)n(-c2c(F)c(F)c(CO)c(F)c2F)n1 | 1 | · | · | · | ·
COC(=O)c1c(NC(=O)CC2SCC(C(=O)OC)NC2=O)sc2c1CCCC2 (stereo unspecified) | 1 | -13 | 52* | 0.2 | 0
CC(=O)c1c(C)[nH]c(C(=O)COC(=O)CN(C)S(=O)(=O)c2ccc(Cl)cc2)c1C | 1.2 | · | · | · | ·
O=S(=O)(Cc1ccccc1)N1CCN(Cc2ccc3c(c2)OCO3)CC1 | · | · | · | 0.44 | ·
COc1ccccc1N1CCN(c2ncnc3c2oc2ccccc23)CC1 | 1.2 | 2 | 56* | 1.4 | 43
Oc1ccc(-c2nc3ccccn3c2NCc2ccco2)cc1 | 1.4 | · | · | · | ·
COc1ccc(-c2noc(N(C)CC(=O)Nc3cccc(C(F)(F)F)c3)n2)cc1 | 1 | -2 | 52* | 0.75 | 44
CC(C)(C)n1ncc2c(=O)n(CC(=O)NCc3ccccc3)cnc21 | 0.8 | -4 | 56* | -0.15 | 78*
CN(C1CCCCC1)S(=O)(=O)Cc1ccccc1 | 1.1 | -2 | 3 | 0.65 | -8
SMILES | MT1-MMP txn act | MMP13 inh | RORA act | WNV NS2B-NS3 inh | SF1 activator
Cc1oc2cc(O)cc(O)c2c(=O)c1-c1ccc2c(c1)OCCCO2 | 1.4 | 4 | 58* | 0.41 | 50*
CC(C)CNS(=O)(=O)c1ccc(C(=O)Nc2ccc3c(c2)OCCO3)cc1 | 1.9 | 1 | 73* | 0.58 | 9
CS(=O)(=O)N1CCc2cc(C(=O)OCC(=O)c3ccccc3)ccc21 | 1.5 | 15* | 48 | 0.31 | 29
O=C(Cn1c(NCCCO)nc2ccccc21)c1cccs1 | 1.2 | 2 | -4 | 0.39 | 23
CC1=C(C(=O)OCC(Br)(Br)Br)C(c2cccc3ccccc23)NC(=O)N1CCCC(=O)O (stereo unspecified) | 1.1 | · | · | · | ·
COc1cc(NC(=O)c2csc3c2CCCC3)ncn1 | 1.5 | 0 | 56* | 0.6 | 14
c1ccc(-c2csc(N3CCCCCC3)n2)cc1 | 1.4 | -2 | 7 | -0.43 | 8
Brc1cccc(-c2cnc3n2CCCCC3)c1 | 1.1 | -2 | -10 | -4.2* | -15
C=CCn1c(C)cc(C(=O)CSc2nc3ccccc3o2)c1C | 1.1 | -1 | 10 | 0.7 | 40

Screening results as filed in PubChem.
